ChEMBL document CHEMBL1123539, “[p-[(Thienylcarbonyl)amino]phenoxy]propanolamines derivatives as diuretic and beta-adrenergic receptor blocking agents” (1986)
Each block holds one compound with its values, some of them ahead of it.

Columns and labels:
Rattus norvegicus [1] = assay: Compound was tested for oral salidiuretic activity (control/drug treatment value) in rats expressed in Na+, mequiv/6 hr at a dose of 32 mg/kg; 0.140/0.416; assay type: functional, Urine
[2] = biological target: Beta-2 adrenergic receptor (Canis lupus familiaris) (UniProt P54833)
Rattus norvegicus [3] = assay: Compound was tested for oral salidiuretic activity (control/drug treatment value) in rats expressed as urinary output. at a dose of 32 mg/kg; 10.33/10.75; assay type: functional, Urine
[4] = biological target: Beta-1 adrenergic receptor (Homo sapiens) (UniProt P08588); conditions: Canis lupus familiaris
Rattus norvegicus [5] = assay: Compound was tested for oral salidiuretic activity (control/drug treatment value) in rats expressed in Na+, mequiv/6 hr at a dose of 128 mg/kg; 0.306/0.786; assay type: functional, Urine
Rattus norvegicus [6] = assay: Compound was tested for oral salidiuretic activity (control/drug treatment value) in rats expressed as urinary output. at a dose of 128 mg/kg; 6.83/10.83; assay type: functional, Urine
Rattus norvegicus [7] = assay: Compound was tested for oral salidiuretic activity (control/drug treatment value) in rats expressed in Na+, mequiv/6 hr at a dose of 128 mg/kg; 0.216/0.263; assay type: functional, Urine
Rattus norvegicus [8] = assay: Compound was tested for oral salidiuretic activity (control/drug treatment value) in rats expressed in Na+, mequiv/6 hr at a dose of 64 mg/kg; 0.216/0.097; assay type: functional, Urine
Rattus norvegicus [9] = assay: Compound was tested for oral salidiuretic activity (control/drug treatment value) in rats expressed as urinary output. at a dose of 128 mg/kg; 9.05/12.83; assay type: functional, Urine
Rattus norvegicus [10] = assay: Compound was tested for oral salidiuretic activity (control/drug treatment value) in rats expressed as urinary output. at a dose of 16 mg/kg; 9.05/9.87; assay type: functional, Urine
Rattus norvegicus [11] = assay: Compound was tested for oral salidiuretic activity (control/drug treatment value) in rats expressed in Na+, mequiv/6 hr at a dose of 32 mg/kg; 0.216/0.207; assay type: functional, Urine
Rattus norvegicus [12] = assay: Compound was tested for oral salidiuretic activity (control/drug treatment value) in rats expressed in Na+, mequiv/6 hr at a dose of 16 mg/kg; 0.216/0.178; assay type: functional, Urine
Rattus norvegicus [13] = assay: Compound was tested for oral salidiuretic activity (control/drug treatment value) in rats expressed as urinary output. at a dose of 64 mg/kg; 6.42/11.25; assay type: functional, Urine
Rattus norvegicus [14] = assay: Compound was tested for oral salidiuretic activity (control/drug treatment value) in rats expressed in Na+, mequiv/6 hr at a dose of 128 mg/kg;. 207/1.364; assay type: functional, Urine
Rattus norvegicus [15] = assay: Compound was tested for oral salidiuretic activity (control/drug treatment value) in rats expressed as urinary output. at a dose of 32 mg/kg at 0-2h; 7.42/9.64; assay type: functional, Urine
Rattus norvegicus [16] = assay: Compound was tested for oral salidiuretic activity (control/drug treatment value) in rats expressed in Na+, mequiv/6 hr at a dose of 16 mg/kg; 0.207/0.554; assay type: functional, Urine
Rattus norvegicus [17] = assay: Compound was tested for oral salidiuretic activity (control/drug treatment value) in rats expressed as urinary output. at a dose of 16 mg/kg; 6.42/9; assay type: functional, Urine
Rattus norvegicus [18] = assay: Compound was tested for oral salidiuretic activity (control/drug treatment value) in rats expressed in Na+, mequiv/6 hr at a dose of 32 mg/kg; 0.259/0.680; assay type: functional, Urine
Rattus norvegicus [19] = assay: Compound was tested for oral salidiuretic activity (control/drug treatment value) in rats expressed as urinary output. at a dose of 128 mg/kg; 6.42/15.08; assay type: functional, Urine
[20] = biological target: Beta-1 adrenergic receptor (Homo sapiens) (UniProt P08588); assay: Compound was tested for beta-1 adrenergic receptor blocking activity in dogs; conditions: Canis lupus familiaris; target entry is the homologue from another species
[21] = biological target: Beta-1 adrenergic receptor (Homo sapiens) (UniProt P08588); assay: Compound was tested for beta-1 adrenergic receptor blocking activity in conscious rats after 5 hr; conditions: Rattus norvegicus; target entry is the homologue from another species
Rattus norvegicus [22] = assay: Compound was tested for oral salidiuretic activity (control/drug treatment value) in rats expressed as urinary output. at a dose of 32 mg/kg; 6.42/9.83; assay type: functional, Urine
Rattus norvegicus [23] = assay: Compound was tested for oral salidiuretic activity (control/drug treatment value) in rats expressed as urinary output. at a dose of 32 mg/kg at 0-4 h; 9.02/11.67; assay type: functional, Urine
[24] = biological target: Beta-1 adrenergic receptor (Homo sapiens) (UniProt P08588); assay: Compound was tested for beta-1 adrenergic receptor blocking activity in conscious rats after 1 hr; conditions: Rattus norvegicus; target entry is the homologue from another species
[25] = biological target: Beta-2 adrenergic receptor (Rattus norvegicus) (UniProt P10608); assay: The compound was tested for beta-2 adrenergic receptor blocking activity in conscious rats after 1 hr
Rattus norvegicus [26] = assay: Compound was tested for oral salidiuretic activity (control/drug treatment value) in rats expressed in Na+, mequiv/6 hr at a dose of 64 mg/kg; 0.207/0.766; assay type: functional, Urine
Rattus norvegicus [27] = assay: Compound was tested for oral salidiuretic activity (control/drug treatment value) in rats expressed as urinary output. at a dose of 32 mg/kg at 0-6 h; 9.99/13.01; assay type: functional, Urine
Rattus norvegicus [28] = assay: Compound was tested for oral salidiuretic activity (control/drug treatment value) in rats expressed in Na+, mequiv/6 hr at a dose of 32 mg/kg; 0.207/0.626; assay type: functional, Urine
[29] = biological target: Beta-2 adrenergic receptor (Canis lupus familiaris) (UniProt P54833); assay: The compound was tested for beta-2 adrenergic receptor blocking activity in dogs
How it was run: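 In two dogs, drugs were injected via a cannulated saphenous vein, with increasing doses given every 30 min and each animal used once per substance. Isoproterenol-induced changes in diastolic arterial pressure after each dose were compared with isoproterenol control responses to calculate percent blockade. ID50 (50% inhibition) was estimated from the dose-response curve.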

Rattus norvegicus [30] = assay: Compound was tested for oral salidiuretic activity (control/drug treatment value) in rats expressed in Na+, mequiv/6 hr at a dose of 128 mg/kg; 0.202/0.961; assay type: functional, Urine
Rattus norvegicus [31] = assay: Compound was tested for oral salidiuretic activity (control/drug treatment value) in rats expressed as urinary output. at a dose of 128 mg/kg; 7.17/11.25; assay type: functional, Urine
Rattus norvegicus [32] = assay: Compound was tested for oral salidiuretic activity (control/drug treatment value) in rats expressed as urinary output. at a dose of 128 mg/kg; 4.88/5.32; assay type: functional, Urine
Rattus norvegicus [33] = assay: Compound was tested for oral salidiuretic activity (control/drug treatment value) in rats expressed in Na+, mequiv/6 hr at a dose of 128 mg/kg; 0.229/0.172; assay type: functional, Urine
Rattus norvegicus [34] = assay: Compound was tested for oral salidiuretic activity (control/drug treatment value) in rats expressed in Na+, mequiv/6 hr at a dose of 128 mg/kg; 0.114/0.707
Rattus norvegicus [35] = assay: Compound was tested for oral salidiuretic activity (control/drug treatment value) in rats expressed as urinary output. at a dose of 128 mg/kg; 7.70/12.75; assay type: functional, Urine

Chain of Beta-2 adrenergic receptor (Canis lupus familiaris) (P54833 whole entry, looked up): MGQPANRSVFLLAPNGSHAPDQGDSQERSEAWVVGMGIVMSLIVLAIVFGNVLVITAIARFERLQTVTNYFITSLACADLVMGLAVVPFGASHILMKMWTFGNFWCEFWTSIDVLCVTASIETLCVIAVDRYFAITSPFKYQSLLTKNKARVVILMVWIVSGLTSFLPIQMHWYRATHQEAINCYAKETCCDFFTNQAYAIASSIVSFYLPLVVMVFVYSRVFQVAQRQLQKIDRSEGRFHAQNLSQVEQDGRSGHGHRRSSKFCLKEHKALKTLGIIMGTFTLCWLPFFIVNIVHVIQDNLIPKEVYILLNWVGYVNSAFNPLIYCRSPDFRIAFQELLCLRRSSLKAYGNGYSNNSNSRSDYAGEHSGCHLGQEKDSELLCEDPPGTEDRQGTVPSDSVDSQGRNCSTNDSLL
Chain of Beta-1 adrenergic receptor (Homo sapiens) (P08588 whole entry, looked up): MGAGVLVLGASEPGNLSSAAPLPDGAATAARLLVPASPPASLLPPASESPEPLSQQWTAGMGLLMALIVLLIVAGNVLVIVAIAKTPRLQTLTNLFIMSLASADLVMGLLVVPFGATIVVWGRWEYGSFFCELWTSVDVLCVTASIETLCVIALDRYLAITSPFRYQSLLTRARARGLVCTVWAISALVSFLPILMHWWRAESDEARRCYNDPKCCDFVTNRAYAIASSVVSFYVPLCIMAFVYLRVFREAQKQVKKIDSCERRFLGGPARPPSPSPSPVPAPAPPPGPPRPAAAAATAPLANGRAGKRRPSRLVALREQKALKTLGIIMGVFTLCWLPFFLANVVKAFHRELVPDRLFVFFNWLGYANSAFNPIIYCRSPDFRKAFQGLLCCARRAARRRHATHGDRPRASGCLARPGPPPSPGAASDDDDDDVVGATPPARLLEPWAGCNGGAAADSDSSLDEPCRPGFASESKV
Chain of Beta-2 adrenergic receptor (Rattus norvegicus) (P10608 whole entry, looked up): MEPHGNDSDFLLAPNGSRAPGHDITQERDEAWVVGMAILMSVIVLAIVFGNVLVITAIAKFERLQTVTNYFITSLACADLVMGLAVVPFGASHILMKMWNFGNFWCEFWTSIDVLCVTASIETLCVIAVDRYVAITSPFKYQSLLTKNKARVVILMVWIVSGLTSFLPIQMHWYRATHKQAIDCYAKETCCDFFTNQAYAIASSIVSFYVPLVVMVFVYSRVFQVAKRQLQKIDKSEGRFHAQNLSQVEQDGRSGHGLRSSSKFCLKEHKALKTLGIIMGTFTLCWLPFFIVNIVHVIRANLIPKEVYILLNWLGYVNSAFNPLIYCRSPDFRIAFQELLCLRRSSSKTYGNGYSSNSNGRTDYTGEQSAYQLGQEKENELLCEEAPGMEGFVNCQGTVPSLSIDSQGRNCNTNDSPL

SMILES: CC(C)NCC(O)COc1cccc2ccccc12 (stereo not drawn) [PROPRANOLOL]
- Activity (Rattus norvegicus [7]): 0.216
- Activity (Rattus norvegicus [8]): 0.216
- Activity (Rattus norvegicus [9]): 9.05 mL
- Activity (Rattus norvegicus [10]): 9.05 mL
- Activity (Rattus norvegicus [11]): 0.216
- Activity (Rattus norvegicus [12]): 0.216

SMILES: CCCOC(=O)c1cc(NC(=O)c2cccs2)ccc1OCC(O)CNC(C)(C)C (stereo not drawn)
- Activity (Rattus norvegicus [30]): 0.202
- ID50 [2]: > 1 mg/kg
- ID50 [4]: 0.27 mg/kg
- Activity (Rattus norvegicus [31]): 7.17 mL

SMILES: CC(C)NCC(O)COc1ccc(NC(=O)c2cccs2)cc1 (stereo not drawn)
- Activity (Rattus norvegicus [34]): 0.114
- treated urinary output (Rattus norvegicus [35]): 12.8 mL
- ID50 [2]: > 1 mg/kg
- ID50 [4]: 0.045 mg/kg

Continued, in another order:

- ID50 [2]: > 1 mg/kg
- ID50 [4]: 0.03 mg/kg
SMILES: Cc1cc(NC(=O)c2cccs2)ccc1OCC(O)CNC(C)(C)C (stereo not drawn)
- Activity (Rattus norvegicus [1]): 0.14
- Activity (Rattus norvegicus [3]): 10.33 mL

- ID50 [2]: > 1 mg/kg
- ID50 [4]: 0.042 mg/kg
SMILES: COC(=O)c1cc(NC(=O)c2cccs2)ccc1OCC(O)CNC(C)(C)C (stereo not drawn)
- Activity (Rattus norvegicus [5]): 0.306
- Activity (Rattus norvegicus [6]): 6.83 mL

- ID50 [20]: 0.065 mg/kg
- ED50 [21]: 0.00179 mg/kg
- ED50 [24]: 0.00176 mg/kg
- ED50 [25]: 0.00133 mg/kg
- ID50 [29]: > 1 mg/kg
SMILES: CCOC(=O)c1cc(NC(=O)c2cccs2)ccc1OCC(O)CNC(C)(C)C (stereo not drawn) [TIENOXOLOL]
- treated urinary output (Rattus norvegicus [13]): 11.2 mL
- Activity (Rattus norvegicus [14]): 0.207
- Activity (Rattus norvegicus [15]): 7.42 mL
- Activity (Rattus norvegicus [16]): 0.207
- treated urinary output (Rattus norvegicus [17]): 9 mL
- Activity (Rattus norvegicus [18]): 0.259
- Activity (Rattus norvegicus [19]): 6.42 mL
- treated urinary output (Rattus norvegicus [22]): 9.83 mL
- Activity (Rattus norvegicus [23]): 9.02 mL
- Activity (Rattus norvegicus [26]): 0.207
- Activity (Rattus norvegicus [27]): 9.99 mL
- Activity (Rattus norvegicus [28]): 0.207

- ID50 [2]: > 8 mg/kg
- ID50 [4]: > 8 mg/kg
SMILES: CC(C)(C)NCC(O)COc1ccc(NC(=O)c2cccs2)cc1C(=O)O (stereo not drawn)
- treated urinary output (Rattus norvegicus [32]): 5.32 mL
- Activity (Rattus norvegicus [33]): 0.229
